KCNK3 inh: human KCNK3 channel inhibition, primary screen | O14649 | CHO-KCNK3 thallium flux, FluxOR fluorescence; active compounds read low | B-score at 10 µM | 340,000 tested, 0.84% active | AID 602410;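 active means B-score under library mean minus 4 SD, starting fluorescence ratio at most library mean plus 5 SD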;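 further: more negative B-score means stronger inhibition of thallium flux through KCNK3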
KCNQ1 inh: human KCNQ1 channel inhibition | P51787 | CHO-K1 KCNQ1, FluxOR thallium flux fluorescence; active compounds read high | B-score at 10 µM | 310,000 tested, 1.3% active;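 active means compounds whose thallium flux B-score, printed positive for inhibition, exceeds three library SD while starting fluorescence stays within three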;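 further: channel opened by potassium depolarization with thallium stimulus after 20 min compound exposure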
KCNQ1 act: potentiates or activates the human KCNQ1 potassium channel | P51787 | B-score at 10 µM | CHO-K1 KCNQ1, thallium flux FluxOR fluorescence; active compounds read high | 310,000 tested, 0.35% active | AID 2648;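 active means fluorescence ratio B-score, a plate-corrected score, at least three library SD, with initial intensity B-score within 5 SD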
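Material: CHO-K1 cells stably expressing KCNQ1. Medium: assay buffer for compound exposure, DMSO matched across wells. Reagent: K+/Tl+ depolarizing stimulus. Compound dosing: single-concentration screen. Times: 37 °C overnight plating, 90-min dark dye load, 20-min compound pretreatment. Technique: FluxOR Tl+ flux fluorescence.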
hERG rescue: hERG (human) protection from proarrhythmic block; Q12809; CHO-hERG, FluxOR thallium flux, dofetilide IC70 present; activation (rescue from dofetilide block), less the hit threshold, % at 10 µM; 310,000 tested, 0.51% active;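 active means activation above the mean of controls blocked by dofetilide plus 5 SD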;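 further: thallium influx through hERG after potassium depolarization seen as dye fluorescence rise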
Kir21 inh: inhibitors of mouse Kir2.1 inward-rectifier potassium channel; P35561; HEK293-Kir2.1, FluxOR thallium flux fluorescence; active compounds read low; B-score at 10 µM; 310,000 tested, 0.85% active; AID 1672;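 active means fluorescence ratio B-score at or below minus 3 SD of library scores, with starting-brightness B-score within 2 SD, cut at about -4.2 in these data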;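 further: channel flux triggered by added potassium and thallium sulfate stimulus; B-score of peak minus minimum fluorescence over baseline after thallium stimulus; more negative B-score means stronger Kir2.1 block with less thallium influx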
KCNK9 inh: inhibitors of human KCNK9 two-pore domain potassium channel | B-score at 10 µM | 310,000 tested, 1.2% active | Q9NPC2 | HEK293 KCNK9, FluxOR thallium flux fluorescence; active compounds read low;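 active means ratio B-score over 3 SD below the library mean, with starting fluorescence within 5 SD of its mean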;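 further: negative B-score means less thallium flux so channel inhibition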
KCNQ1 inh valid: human KCNQ1 channel inhibition, validation assay. shares compounds with KCNQ1 inh. AID 588353. inhibition, % at 10 µM. KCNQ1 cell line, FluxOR thallium flux fluorescence. 1,600 tested, 93% active;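 active means primary screen active, with duplicate mean exceeding buffer control mean plus 3 SD of buffer wells, cut at about 28% in these data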;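 further: 0% = buffer control ratio and 100% = XE991 inhibitor control ratio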
CHO Tl flux: counter-screen for KCNQ1 inhibitors: effect in parental CHO cells | shares compounds with KCNQ1 inh | parental CHO-K1, FluxOR thallium flux fluorescence ratio; active compounds read low; zero means no signal rise above baseline | fluorescence ratio (Tl flux) at 10 µM | 1,600 tested, 21% active;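 active means mean of duplicate thallium-flux fluorescence ratios in parental host cells more than 5 SD below the buffer control mean, cut at about 0.38 in these data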;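 further: ratio is peak minus minimum fluorescence divided by baseline fluorescence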
KCNQ1 APC inh: human KCNQ1 inhibition validated by electrophysiology. 490 tested, 20% active. shares compounds with KCNQ1 inh. KCNQ1-CHO cells, automated patch clamp current. calls only at 10 µM;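 active means KCNQ1 current drop exceeding 3 SD of negative control wells, seen in both duplicate runs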;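 further: steady state current during a 2 s step from -80 to +40 mV; negative values mean current inhibition and positive values mean potentiation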
KCNQ2 inh: selectivity of KCNQ1 inhibitors: inhibition of rat KCNQ2 channel. AID 651746. KCNQ2 cells, FluxOR thallium flux fluorescence. shares compounds with KCNQ1 inh. inhibition, % at 10 µM. 1,600 tested, 71% active;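 active means mean percent inhibition of the KCNQ2 thallium signal more than 5 SD above the buffer-only control wells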;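 further: KCNQ2 expressed in CHO cells; 0% = buffer control wells and 100% = XE-991 inhibitor control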
KCNQ1-KCNE1 inh: selectivity of KCNQ1 inhibitors: inhibition of human KCNQ1/KCNE1 channel | shares compounds with KCNQ1 inh | KCNQ1/KCNE1 cells, FluxOR thallium flux fluorescence | inhibition, % at 10 µM | 1,600 tested, 77% active;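 active means mean percent inhibition of duplicate wells above the buffer-only control mean plus 3 SD of those controls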;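 further: 0% = buffer only wells and 100% = XE-991 inhibitor control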
Target sequence (P51787 whole entry, looked up): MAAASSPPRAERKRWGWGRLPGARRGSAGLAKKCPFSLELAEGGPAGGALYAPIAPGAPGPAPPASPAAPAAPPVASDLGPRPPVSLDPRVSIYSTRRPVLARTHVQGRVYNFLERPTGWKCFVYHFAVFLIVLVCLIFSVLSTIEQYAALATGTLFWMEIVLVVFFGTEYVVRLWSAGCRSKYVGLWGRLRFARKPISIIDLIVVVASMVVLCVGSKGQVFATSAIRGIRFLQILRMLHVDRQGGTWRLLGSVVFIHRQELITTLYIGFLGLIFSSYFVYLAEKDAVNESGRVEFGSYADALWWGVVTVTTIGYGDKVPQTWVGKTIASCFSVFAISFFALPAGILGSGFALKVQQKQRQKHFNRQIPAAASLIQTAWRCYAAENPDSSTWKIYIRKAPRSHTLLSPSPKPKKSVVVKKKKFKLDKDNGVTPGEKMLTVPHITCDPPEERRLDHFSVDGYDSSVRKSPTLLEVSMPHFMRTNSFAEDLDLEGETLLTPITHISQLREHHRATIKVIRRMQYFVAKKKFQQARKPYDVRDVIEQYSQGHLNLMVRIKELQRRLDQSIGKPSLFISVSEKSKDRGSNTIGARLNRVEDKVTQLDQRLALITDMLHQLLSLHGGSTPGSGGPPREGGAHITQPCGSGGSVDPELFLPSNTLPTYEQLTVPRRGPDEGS
Numbers without * were called inactive; i = inactive; . = not tested or not shown; + = active, no number. The list is not random: actives were taken first. Their share in the collection is about 3.7%.

SMILES	KCNK3 inh	KCNQ1 inh	KCNQ1 act	hERG rescue	Kir21 inh	KCNK9 inh	KCNQ1 inh valid	CHO Tl flux	KCNQ2 inh	KCNQ1-KCNE1 inh	others
CCc1noc(C)c1C(=O)N1CCCSC1=Nc1ccccc1C(C)C	i	6*	i	-8.8	-1.86	i	83.5*	0.393	105.7%*	103.5%*
Clc1ccc(COc2ccccc2CNCc2cccnc2)cc1	i	i	i	-0.8	-2.15	i	.	.	.	.
Cc1cccc(NC(=O)c2csnn2)n1	i	i	i	-6.8	-0.04	i	.	.	.	.
Cc1cccc(N(CC(=O)NC2CCCC2)C(=O)CNC(=O)c2ccco2)c1C	i	i	i	-4.8	-0.15	i	.	.	.	.
CC(=O)Nc1ccccc1OCC(=O)c1cc(C)n(Cc2cccs2)c1C	-9.43*	7*	i	-20.8	-1.01	i	110.0*	0.424	99.0%*	38.5%*
Cc1cc(C)c2ccc(N)nc2c1O	i	i	i	-9.1	-0.06	i	.	.	.	.
Cc1cccc(NC(=O)c2cc3n(n2)C(C(F)(F)F)CC(c2ccc4c(c2)OCO4)N3)c1 (centres undefined)	i	8*	i	-12.2	3.01	i	126.0*	0.395	104.3%*	94.5%*	KCNQ1 APC inh=i
OCC1(Cc2ccc(Cl)cc2)CCN(Cc2ccc(Oc3ncccn3)cc2)CC1	i	i	i	2.0	0.07	i	.	.	.	.
COC(=O)c1ccc(NC(=O)COC(=O)COc2cccc3c2OC(C)(C)C3)cc1	i	.	.	.	.	.	.	.	.	.
N/C(Cc1ccc(Cl)cc1Cl)=N\OC(=O)c1cccs1	i	i	i	-18.9	-0.09	i	.	.	.	.
O=C(Nc1ccc(Br)cc1)c1cccc(S(=O)(=O)Nc2cnc3ccccc3c2)c1	i	6*	i	-10.0	2.43	i	139.0*	0.435	i	58.5%*
CC(C)(C)CC(=O)Nc1ccccc1N1CCN(c2ccccc2)CC1	i	i	i	-7.7	1.37	i	.	.	.	.
Cc1cccc[n+]1CCCCCCCCCC[n+]1ccccc1C	i	i	i	-9.6	0.12	i	.	.	.	.
CCOc1ccc(NC(=O)Nc2nc(SCC)ns2)cc1	i	10*	i	-3.4	0.29	i	80.0*	0.509	i	35.5%*
Cc1ccccc1C(=O)Nc1nnc(SCC(=O)NCc2ccco2)s1	i	i	i	-5.6	0.78	i	.	.	.	.
CCOc1cccc(C(=O)Nc2ccccc2OC(F)F)c1	i	i	i	-4.8	-2.18	i	.	.	.	.
O=S(=O)(NCCC1=CCCCC1)c1ccc(Br)cc1	i	7*	i	-14.3	-0.51	i	99.0*	0.447	106.3%*	150.5%*	KCNQ1 APC inh=+
Cc1sc(NC(=O)c2cc(-c3ccccc3)nc3ccccc23)c(C(N)=O)c1C	i	6*	i	-6.2	-3.08	i	97.0*	0.464	100.3%*	140.0%*	KCNQ1 APC inh=i
COC(=O)c1sccc1NC(=O)c1cc(-c2cc(C)ccc2C)nc2ccccc12	i	i	i	-16.0	0.02	i	.	.	.	.
CCOC(=O)c1c(C)nc2ccc(Cl)cc2c1-c1ccccc1	i	7*	i	-9.8	-3.17	i	122.0*	0.487	117.3%*	153.5%*	KCNQ1 APC inh=i
O=C(Nc1ccncc1)Nc1cccc(Cl)c1	i	7*	i	-22.5	2.13	i	52.5*	0.481	i	46.0%*

Assay outcomes as filed in PubChem BioAssay.
